Assay results from different studies.
Compare with care: the assays were run in different laboratories.
Organism: Staphylococcus aureus
Effect on: microbial growth

SMILES | assay | system | conditions | MIC
CN[C@H](CC(C)C)C(=O)N[C@H]1C(=O)N[C@@H](CC(N)=O)C(=O)N[C@H]2C(=O)N[C@H]3C(=O)N[C@H](C(=O)N[C@H](C(=O)O)c4cc(O)cc(O)c4-c4cc3ccc4O)[C@H](O)c3ccc(c(Cl)c3)Oc3cc2cc(c3O[C@@H]2O[C@H](CO)[C@@H](O)[C@H](O)[C@H]2O[C@H]2C[C@](C)(N)[C@H](O)[C@H](C)O2)Oc2ccc(cc2Cl)[C@H]1O | broth dilution | USA300 |  | 1 µg/mL
c1ccc(CSc2nc3ccccc3cc2CNCc2ccc(CN3CCCC3)cc2)cc1 | broth dilution |  |  | 64 µg/mL
Cc1ccc2[nH]nc(-c3nnc(Nc4ccc(F)cc4Cl)s3)c2c1 |  | ATCC29213 |  | 29.7 µg/mL
CCCCCCC#Cc1cncc(-c2nnc(SCc3ccc([N+](=O)[O-])cc3)n2CCCN)c1 | broth dilution | ATCC29213 |  | 8 µg/mL
CC(=O)NC[C@H]1CN(c2ccc(N3CCOCC3)c(F)c2)C(=O)O1 |  | MRSA |  | 1 µg/mL
CCN1CCC(CCNCc2cc3cc(-c4ccccc4)ccc3nc2SCc2ccccc2)CC1 | broth dilution |  |  | 4 µg/mL
CN(C)[C@@H]1C(O)=C(C(N)=O)C(=O)[C@@]2(O)C(O)=C3C(=O)c4c(O)cccc4[C@@](C)(O)[C@H]3C[C@@H]12 | broth dilution | ATCC25923 | 16 h | 3.1 µM
O=C(N[C@H](CO)[C@H](O)c1ccc([N+](=O)[O-])cc1)C(Cl)Cl | broth dilution | ATCC25923 |  | 6.25 µg/mL
CCCCCCC#Cc1cncc(-c2nnc(SCc3ccc(Cl)cc3)n2CCCN)c1 | broth dilution | ATCC29213 |  | 8 µg/mL
CC[C@H]1OC(=O)[C@H](C)[C@@H](O[C@H]2C[C@@](C)(OC)[C@@H](O)[C@H](C)O2)[C@H](C)[C@@H](O[C@@H]2O[C@H](C)C[C@H](N(C)C)[C@H]2O)[C@](C)(O)C[C@@H](C)CN(C)[C@H](C)[C@@H](O)[C@]1(C)O | broth dilution | USA300 |  | > 64 µg/mL
C=C[C@]1(C)C[C@@H](OC(=O)CS[C@@H]2C[C@H]3CC[C@@H](C2)N3C)[C@]2(C)[C@H](C)CC[C@]3(CCC(=O)[C@H]32)[C@@H](C)[C@@H]1O | agar dilution | ATCC25923 |  | 0.0312 µg/mL
[H]/N=C(/N)N[C@H]1[C@H](O)[C@@H](O)[C@H](O[C@@H]2O[C@@H](C)[C@](O)(C=O)[C@H]2O[C@@H]2O[C@@H](CO)[C@H](O)[C@@H](O)[C@@H]2NC)[C@@H](N/C(N)=N\[H])[C@@H]1O | broth dilution | ATCC6538 |  | 15 µg/mL
COc1ccc(N2N=C(C(=O)c3ccc(Nc4cnccn4)cc3)SC2=C(C#N)C#N)cc1 | broth dilution | ATCC25923 |  | 3.12 µg/mL
CC[C@H]1OC(=O)[C@H](C)[C@@H](O[C@H]2C[C@@](C)(OC)[C@@H](O)[C@H](C)O2)[C@H](C)[C@@H](O[C@@H]2O[C@H](C)C[C@H](N(C)C)[C@H]2O)[C@](C)(O)C[C@@H](C)/C(=N\OCOCCOC)[C@H](C)[C@@H](O)[C@]1(C)O | agar dilution | ATCC25923 |  | 2 µg/mL
N[C@@H](Cc1c[nH]c2ccc(Cl)cc12)C(=O)O |  | NEWMAN | 18 h | 200 µM
Cc1ccc2[nH]nc(-c3nnc(Nc4ccc(C)c(C)c4)s3)c2c1 |  | ATCC29213 |  | 94.2 µg/mL
CC1(C)S[C@@H]2[C@H](NC(=O)[C@H](N)c3ccc(O)cc3)C(=O)N2[C@H]1C(=O)O | broth dilution | USA300 |  | 64 µg/mL
CC(=O)c1ccc2cc(S(=O)(=O)NCc3ccccc3)ccc2c1 | broth dilution | ATCC25923 |  | 40000 µg/mL
CN[C@H](CC(C)C)C(=O)N[C@H]1C(=O)N[C@@H](CC(N)=O)C(=O)N[C@H]2C(=O)N[C@H]3C(=O)N[C@H](C(=O)N[C@H](C(=O)O)c4cc(O)cc(O)c4-c4cc3ccc4O)[C@H](O)c3ccc(c(Cl)c3)Oc3cc2cc(c3O[C@@H]2O[C@H](CO)[C@@H](O)[C@H](O)[C@H]2O[C@H]2C[C@](C)(N)[C@H](O)[C@H](C)O2)Oc2ccc(cc2Cl)[C@H]1O |  | MRSA |  | 0.5 µg/mL
c1ccc(CSc2nc3ccccc3cc2CNCc2ccc(N3CCCCC3)cc2)cc1 | broth dilution |  |  | > 128 µg/mL
CCCCCCCCCCCC[N+](C)(C)Cc1ccccc1 |  | MRSA USA300 | drug-resistant strain | 8 µM
CN[C@H](CC(C)C)C(=O)N[C@H]1C(=O)N[C@@H](CC(N)=O)C(=O)N[C@H]2C(=O)N[C@H]3C(=O)N[C@H](C(=O)N[C@H](C(=O)O)c4cc(O)cc(O)c4-c4cc3ccc4O)[C@H](O)c3ccc(c(Cl)c3)Oc3cc2cc(c3O[C@@H]2O[C@H](CO)[C@@H](O)[C@H](O)[C@H]2O[C@H]2C[C@](C)(N)[C@H](O)[C@H](C)O2)Oc2ccc(cc2Cl)[C@H]1O | broth dilution | MRSA |  | 0.67 µM
CN[C@H](CC(C)C)C(=O)N[C@H]1C(=O)N[C@@H](CC(N)=O)C(=O)N[C@H]2C(=O)N[C@H]3C(=O)N[C@H](C(=O)N[C@H](C(=O)O)c4cc(O)cc(O)c4-c4cc3ccc4O)[C@H](O[C@H]3C[C@](C)(N)[C@@H](O)[C@H](C)O3)c3ccc(c(Cl)c3)Oc3cc2cc(c3O[C@@H]2O[C@H](CO)[C@@H](O)[C@H](O)[C@H]2O[C@H]2C[C@](C)(NCc3ccc(-c4ccc(Cl)cc4)cc3)[C@@H](O)[C@H](C)O2)Oc2ccc(cc2Cl)[C@H]1O | broth dilution |  |  | 2 µM
CCCCCCCCN=c1ccn(CCCCCCCCCCn2ccc(=NCCCCCCCC)cc2)cc1 |  | MRSA USA300 | drug-resistant strain | 0.5 µM
CC1(C)S[C@@H]2[C@H](NC(=O)[C@H](N)c3ccccc3)C(=O)N2[C@H]1C(=O)O | agar dilution | ATCC29213 |  | 16 µg/mL
Cc1ccc2[nH]nc(-c3nnc(Nc4ccc(F)cc4)s3)c2c1 |  | ATCC29213 |  | 18.3 µg/mL
C[C@@H](O)[C@H]1C(=O)N2C(C(=O)O)=C(S[C@@H]3CN[C@H](C(=O)N(C)C)C3)[C@H](C)[C@H]12 |  | ATCC29213 MSSA | drug-resistant strain | 0.06 µg/mL
CCCCCCC#Cc1cncc(-c2nnc(SCc3ccc([N+](=O)[O-])o3)n2CCCN)c1 | broth dilution | MRSA |  | > 64 µg/mL
[H]/N=C(\N/C(=N/[H])NCCCCCCNC(=N)NC(=N)Nc1ccc(Cl)cc1)Nc1ccc(Cl)cc1 |  | MRSA USA300 | drug-resistant strain | 1 µM
C[C@H]1COc2c(N3CCN(C)CC3)c(F)cc3c(=O)c(C(=O)O)cn1c23 | broth dilution | ATCCBAA44 | 18 h | 50 µM
